In ChEMBL document CHEMBL1156156, “Conformationally-restricted amino acid analogues bearing a distal sulfonic acid show selective inhibition of system x(c)(-) over the vesicular glutamate transporter” (Bioorg Med Chem Lett, 2010):

Assays:
[1] = target: T1, Cystine/glutamate transporter (Homo sapiens) (UniProt Q9UPY5); experiment: Inhibition of amino acid transport system xc- in human SNB19 cells assessed as [3H]L-glutamate uptake at 500 uM after 24 hrs by liquid scintillation counting; assay type: cell-based; settings: SNB-19
T1 sequence (whole entry): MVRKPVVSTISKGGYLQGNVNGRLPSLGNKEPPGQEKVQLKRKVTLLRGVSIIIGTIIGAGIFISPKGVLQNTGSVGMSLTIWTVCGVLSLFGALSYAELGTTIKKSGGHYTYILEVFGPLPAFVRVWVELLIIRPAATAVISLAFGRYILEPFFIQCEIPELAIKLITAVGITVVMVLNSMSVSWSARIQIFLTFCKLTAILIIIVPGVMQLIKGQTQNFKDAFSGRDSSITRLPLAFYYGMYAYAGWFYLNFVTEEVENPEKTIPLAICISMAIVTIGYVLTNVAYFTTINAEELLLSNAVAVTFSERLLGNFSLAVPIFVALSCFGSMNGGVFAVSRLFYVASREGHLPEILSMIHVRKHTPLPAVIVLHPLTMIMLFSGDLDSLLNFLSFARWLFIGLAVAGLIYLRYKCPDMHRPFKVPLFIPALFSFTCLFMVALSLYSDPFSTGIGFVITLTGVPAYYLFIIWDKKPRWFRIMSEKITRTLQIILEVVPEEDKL
Summary of the method: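 Uptake begun by adding ³H-L-glutamate (100 μM) with inhibitor (500 μM) to the wells and run for 5 min. Wells rinsed three times with 0°C HBHS, and cells lysed in 0.4 M NaOH for 24 h. A 200 μl aliquot was acidified with acetic acid and radioactivity counted against background.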

Rattus norvegicus = species: Rattus norvegicus; experiment: Inhibition of VGLUT in rat brain synaptic vesicles assessed as [3H]L-glutamate uptake at 5 mM after 24 hrs by liquid scintillation counting; assay type: tissue-based
Summary of the method: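 Vesicular uptake used 250 μM L-glutamate as substrate, with inhibitor at 5 mM.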

[2] = target: T2, Cystine/glutamate transporter (Homo sapiens, UniProt Q9UPY5); experiment: Inhibition of amino acid transport system xc-
T2 sequence (Q9UPY5 whole entry): T1 sequence (whole entry)
Summary of the method: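 Cells were given 100 μM ³H-L-glutamate plus 500 μM inhibitor, and uptake ran for 5 min. Wells were rinsed three times with 0°C HBHS, and cells were lysed in 0.4 M NaOH for 24 h. Acetic acid was added to a lysate aliquot, and radioactivity was counted against background.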

[3] = Inhibition of VGLUT

Structure (SMILES)	Drug uptake [1] [%]	Drug uptake (Rattus norvegicus) [%]	IC50 [2] [µM]	IC50 [3] [µM]
NC(C(=O)O)c1ccc(S(=O)(=O)O)s1 (stereo unspecified)	26	81		
NC(C(=O)O)c1ccc(-c2cccs2)s1 (stereo unspecified)	69	53		
NC(C(=O)O)c1ccc(-c2ccc(C(=O)O)cc2)cc1 (stereo unspecified)	27	75		
Cc1cc(C(N)C(=O)O)sc1C (stereo unspecified)	73	57		
N[C@H](C(=O)O)c1ccc(C(=O)O)cc1			5	
N[C@@H](Cn1oc(=O)[nH]c1=O)C(=O)O [QUISQUALATE]			5	
Cc1csc(C(=O)O)c1N	83	91		
Nc1c(/N=N/c2ccc(-c3ccc(/N=N/c4cc(S(=O)(=O)O)c5ccccc5c4N)cc3)cc2)cc(S(=O)(=O)O)c2ccccc12		31		
N[C@H](C(=O)O)c1ccc(S(=O)(=O)O)cc1	55	105		
N[C@@H](C(=O)O)c1ccc(S(=O)(=O)O)cc1	98	108		
N[C@H](C(=O)O)c1ccc(S(=O)(=O)O)s1	32	92		
Cc1cc(-c2ccc(/N=N/c3c(S(=O)(=O)O)cc4cc(S(=O)(=O)O)cc(N)c4c3O)c(C)c2)ccc1/N=N/c1c(S(=O)(=O)O)cc2cc(S(=O)(=O)O)cc(N)c2c1O [TRYPAN BLUE]				0.05
N[C@H](Cc1ccc(S(=O)(=O)O)cc1)C(=O)O	101	102		
NC(C(=O)O)c1c[nH]cn1 (stereo unspecified)	96	95		
Cc1c(C(=O)O)sc(N)c1C(=O)O	57	44		
NC(C(=O)O)c1csc2ccccc12 (stereo unspecified)	53	31		
N[C@@H](CS)C(=O)O	22			
N[C@@H](CCS(=O)(=O)O)C(=O)O			35	
N[C@@H](Cc1ccc(S(=O)(=O)O)cc1)C(=O)O	90	131		
N[C@@H](COS(=O)(=O)O)C(=O)O			26	
N[C@@H](C(=O)O)c1ccc(S(=O)(=O)O)s1	55	104		
NC(C(=O)O)c1ccc(Br)s1 (stereo unspecified)	83	37		
NC(Cc1ccc(Br)cc1S(=O)(=O)O)C(=O)O (stereo unspecified)	83	77		
CC(N)(Cc1ccc(S(=O)(=O)O)cc1)C(=O)O (stereo unspecified)	106	98		
